Experimental data reported in BindingDB's records for doi:10.1021/jm049620r (University of Florida, 2004).
Bridge positions count the residues as written; N and C are the ends. Peptide text beside a SMILES is read from it.

Biological target: Melanocyte-stimulating hormone receptor (Mus musculus, UniProt Q01727)
Assay: Agonistic activity against mouse Melanocortin 1 Receptor
How it was run: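 HEK-293 cells stably expressing the receptor (G418 selection), transiently transfected with a CRE/β-galactosidase reporter. Lysates read with ONPG at OD405 and normalized to protein content and forskolin (10^-4 M) response. EC50 from nonlinear least-squares fit, at least three independent experiments.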

Sequence of Melanocyte-stimulating hormone receptor (Q01727 whole entry): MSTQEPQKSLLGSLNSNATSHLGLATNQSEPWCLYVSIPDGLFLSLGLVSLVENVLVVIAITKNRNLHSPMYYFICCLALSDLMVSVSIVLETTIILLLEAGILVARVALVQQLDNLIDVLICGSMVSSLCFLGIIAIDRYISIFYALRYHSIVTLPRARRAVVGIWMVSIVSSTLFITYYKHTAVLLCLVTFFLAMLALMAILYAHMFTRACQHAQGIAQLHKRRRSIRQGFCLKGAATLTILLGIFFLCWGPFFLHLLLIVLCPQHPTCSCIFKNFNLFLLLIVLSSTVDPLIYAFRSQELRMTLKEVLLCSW

- EC50: 5.12 µM
SMILES: C[C@@H]1NC(=O)[C@H](CC(N)=O)NC(=O)[C@H](Cc2ccccc2)NC(=O)[C@H](Cc2ccccc2)NC(=O)[C@H](CCCNC(=N)N)NC(=O)[C@@H](NC(=O)[C@@H](N)Cc2ccc(O)cc2)CSSC[C@@H](C(=O)N[C@@H](Cc2ccc(O)cc2)C(N)=O)NC(=O)[C@H](Cc2ccccc2)NC1=O (H-YCRFFNAFCY-NH2; disulfide 2-9)
